Laboratory results as given in ChEMBL document CHEMBL5104222 (RSC Med Chem, 2022).
The source made the active and inactive calls. No cut-off for these calls is given here.

Key:
[1] = target: T1, von Hippel-Lindau disease tumor suppressor/Histone deacetylase 2 (Homo sapiens) (UniProt Q92769+P40337); assay: PROTAC activity at VHL/HDAC2 in human HCT-116 cells assessed as HDAC2 level at 2.5 uM incubated for 24 hrs by Western blot analysis relative to control; format: cell-based
In short: (§1)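 HCT116 cells were treated 24 h post-seeding, with doses of 0.01-10 μM, and harvested after 24 h. Lysis used 50 mM Tris-HCl, 150 mM NaCl, 0.5% NP-40 and 0.5% Triton X-100 with protease inhibitor, 30 min on ice. Protein was measured by Bradford and 20-30 μg loaded per lane. Blots were probed for HDAC1, HDAC2 and HDAC3 with α-tubulin and read by infrared densitometry. Levels are given as % of DMSO. DC50 was fitted from Dmax values with a variable-slope dose-response model.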

[2] = target: T2, von Hippel-Lindau disease tumor suppressor/Histone deacetylase 3 (Homo sapiens) (UniProt O15379+P40337); assay: PROTAC activity at VHL/HDAC3 in human HCT-116 cells assessed as HDAC3 level at 0.5 uM incubated for 24 hrs by Western blot analysis relative to control; format: cell-based; in short: as §1
[3] = target: T2, von Hippel-Lindau disease tumor suppressor/Histone deacetylase 3 (Homo sapiens); assay: PROTAC activity at VHL/HDAC3 in human HCT-116 cells assessed as HDAC3 level at 0.01 uM incubated for 24 hrs by Western blot analysis relative to control; format: cell-based; in short: as §1
HCT-116 [4] = assay: Inhibition of class I HDAC in human HCT-116 cells nucleus extract assessed as fold change in H3K56 acetylation level at 10 uM incubated for 24 hrs by Western blot analysis relative to control; format: subcellular
In short: (§2)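 HCT116 cells were treated 24 h after seeding and exposed for 24 h. Histones were acid-extracted from the lysis pellet with 0.4 N H2SO4 overnight at 4 °C. Immunoblots were probed for H3K56Ac, with total H3 as control, and imaged by IRDye infrared detection. Fold change in H3K56Ac is relative to DMSO. Controls were CI-994 and JPS004 at 10 μM.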

[5] = target: T3, von Hippel-Lindau disease tumor suppressor/Histone deacetylase 1 (Homo sapiens) (UniProt Q13547+P40337); assay: PROTAC activity at VHL/HDAC1 in human HCT-116 cells assessed as HDAC1 level at 0.5 uM incubated for 24 hrs by Western blot analysis relative to control; format: cell-based; in short: as §1
[6] = target: T1, von Hippel-Lindau disease tumor suppressor/Histone deacetylase 2 (Homo sapiens); assay: PROTAC activity at VHL/HDAC2 in human HCT-116 cells assessed as HDAC2 level at 1 uM incubated for 24 hrs by Western blot analysis relative to control; format: cell-based; in short: as §1
[7] = target: T2, von Hippel-Lindau disease tumor suppressor/Histone deacetylase 3 (Homo sapiens); assay: PROTAC activity at VHL/HDAC3 in human HCT-116 cells assessed as HDAC3 level at 10 uM incubated for 24 hrs by Western blot analysis relative to control; format: cell-based; in short: as §1
[8] = target: T1, von Hippel-Lindau disease tumor suppressor/Histone deacetylase 2 (Homo sapiens); assay: PROTAC activity at VHL/HDAC2 in human HCT-116 cells assessed as induction of HDAC2 degradation at 0.1 to 10 uM incubated for 24 hrs by Western blot analysis relative to control; format: cell-based; settings: dose 0.1-10 µM; in short: as §1
[9] = target: T2, von Hippel-Lindau disease tumor suppressor/Histone deacetylase 3 (Homo sapiens); assay: PROTAC activity at VHL/HDAC3 in human HCT-116 cells assessed as HDAC3 level at 0.05 uM incubated for 24 hrs by Western blot analysis relative to control; format: cell-based; in short: as §1
[10] = target: T2, von Hippel-Lindau disease tumor suppressor/Histone deacetylase 3 (Homo sapiens); assay: PROTAC activity at VHL/HDAC3 in human HCT-116 cells assessed as HDAC3 level at 0.25 uM incubated for 24 hrs by Western blot analysis relative to control; format: cell-based; in short: as §1
[11] = target: T3, von Hippel-Lindau disease tumor suppressor/Histone deacetylase 1 (Homo sapiens); assay: PROTAC activity at VHL/HDAC1 in human HCT-116 cells assessed as HDAC1 level at 0.25 uM incubated for 24 hrs by Western blot analysis relative to control; format: cell-based; in short: as §1
[12] = target: T3, von Hippel-Lindau disease tumor suppressor/Histone deacetylase 1 (Homo sapiens); assay: PROTAC activity at VHL/HDAC1 in human HCT-116 cells assessed as HDAC1 level at 0.1 uM incubated for 24 hrs by Western blot analysis relative to control; format: cell-based; in short: as §1
[13] = target: T2, von Hippel-Lindau disease tumor suppressor/Histone deacetylase 3 (Homo sapiens); assay: PROTAC activity at VHL/HDAC3 in human HCT-116 cells assessed as HDAC3 level at 0.1 uM incubated for 24 hrs by Western blot analysis relative to control; format: cell-based; in short: as §1
[14] = target: T3, von Hippel-Lindau disease tumor suppressor/Histone deacetylase 1 (Homo sapiens); assay: PROTAC activity at VHL/HDAC1 in human HCT-116 cells assessed as HDAC1 level at 0.05 uM incubated for 24 hrs by Western blot analysis relative to control; format: cell-based; in short: as §1
[15] = target: T3, von Hippel-Lindau disease tumor suppressor/Histone deacetylase 1 (Homo sapiens); assay: PROTAC activity at VHL/HDAC1 in human HCT-116 cells assessed as HDAC1 level at 0.025 uM incubated for 24 hrs by Western blot analysis relative to control; format: cell-based; in short: as §1
HCT-116 [16] = assay: Inhibition of class I HDAC in human HCT-116 cells nucleus extract assessed as fold change in H3K56 acetylation level at 1 uM incubated for 24 hrs by Western blot analysis relative to control; format: subcellular; in short: as §2
HCT-116 [17] = assay: Inhibition of class I HDAC in human HCT-116 cells nucleus extract assessed as fold change in H3K56 acetylation level at 0.1 uM incubated for 24 hrs by Western blot analysis relative to control; format: subcellular; in short: as §2

T2 sequence (O15379 whole entry, looked up): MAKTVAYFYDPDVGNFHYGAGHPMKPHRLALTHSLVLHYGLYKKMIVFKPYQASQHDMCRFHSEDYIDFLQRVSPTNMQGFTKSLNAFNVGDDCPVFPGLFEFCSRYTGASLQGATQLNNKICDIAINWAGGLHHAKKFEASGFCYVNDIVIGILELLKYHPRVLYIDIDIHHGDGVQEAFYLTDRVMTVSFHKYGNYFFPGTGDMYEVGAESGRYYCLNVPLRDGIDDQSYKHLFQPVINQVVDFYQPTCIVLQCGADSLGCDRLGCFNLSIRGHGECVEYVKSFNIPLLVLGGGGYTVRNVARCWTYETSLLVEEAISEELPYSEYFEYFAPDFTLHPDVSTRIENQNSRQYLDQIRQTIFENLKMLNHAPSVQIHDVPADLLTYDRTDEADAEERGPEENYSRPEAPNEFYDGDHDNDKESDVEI
T2 sequence (P40337 whole entry, looked up): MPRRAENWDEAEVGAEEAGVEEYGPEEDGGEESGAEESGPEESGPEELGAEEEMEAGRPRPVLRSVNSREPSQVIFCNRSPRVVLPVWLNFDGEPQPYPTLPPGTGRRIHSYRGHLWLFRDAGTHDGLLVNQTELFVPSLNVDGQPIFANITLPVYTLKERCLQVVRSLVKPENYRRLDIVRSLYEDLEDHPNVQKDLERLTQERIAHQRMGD
T1 sequence (P40337 whole entry, looked up): as above
T1 sequence (Q92769 whole entry, looked up): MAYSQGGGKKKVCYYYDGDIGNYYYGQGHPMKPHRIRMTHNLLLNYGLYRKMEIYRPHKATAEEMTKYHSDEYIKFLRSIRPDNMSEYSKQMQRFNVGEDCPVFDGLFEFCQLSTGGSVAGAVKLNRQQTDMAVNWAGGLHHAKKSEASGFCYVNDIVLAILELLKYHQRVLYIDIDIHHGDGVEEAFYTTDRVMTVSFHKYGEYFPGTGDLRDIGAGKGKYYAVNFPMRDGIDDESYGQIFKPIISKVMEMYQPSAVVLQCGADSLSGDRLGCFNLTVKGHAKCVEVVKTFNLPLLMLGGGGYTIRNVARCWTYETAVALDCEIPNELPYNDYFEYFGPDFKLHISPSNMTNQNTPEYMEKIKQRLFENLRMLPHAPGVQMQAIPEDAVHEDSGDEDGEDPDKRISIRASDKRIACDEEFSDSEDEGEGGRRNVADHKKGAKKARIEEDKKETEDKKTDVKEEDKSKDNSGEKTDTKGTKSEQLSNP
T3 sequence (P40337 whole entry, looked up): as the sequence (P40337 whole entry, looked up) above
T3 sequence (Q13547 whole entry, looked up): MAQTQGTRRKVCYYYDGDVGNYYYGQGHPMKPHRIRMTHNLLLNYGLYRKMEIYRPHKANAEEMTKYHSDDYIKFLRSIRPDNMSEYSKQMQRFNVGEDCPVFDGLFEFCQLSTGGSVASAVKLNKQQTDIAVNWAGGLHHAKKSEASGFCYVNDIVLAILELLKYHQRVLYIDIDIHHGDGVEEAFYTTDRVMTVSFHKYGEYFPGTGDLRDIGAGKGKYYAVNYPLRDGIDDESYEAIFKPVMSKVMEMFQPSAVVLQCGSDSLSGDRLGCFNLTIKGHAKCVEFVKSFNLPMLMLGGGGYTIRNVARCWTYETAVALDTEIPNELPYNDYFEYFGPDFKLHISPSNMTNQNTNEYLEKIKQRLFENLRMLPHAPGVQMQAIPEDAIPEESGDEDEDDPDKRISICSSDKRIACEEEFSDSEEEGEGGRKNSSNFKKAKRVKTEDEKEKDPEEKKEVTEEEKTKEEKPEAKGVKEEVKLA

Activity [1]: 73%
Activity [2]: 110%
Activity [3]: 100%
fold change (FC) (HCT-116 [4]): 3
Activity [5]: 98%
Activity [6]: 85%
Activity [7]: 80%
Activity [8]: Active
Activity [9]: 97%
Activity [10]: 114%
Activity [11]: 92%
Activity [12]: 118%
Activity [13]: 107%
Activity [14]: 117%
Activity [15]: 111%
fold change (FC) (HCT-116 [16]): 1.2
fold change (FC) (HCT-116 [17]): 1.2
SMILES: Cc1ncsc1-c1ccc(CNC(=O)[C@@H]2C[C@@H](O)CN2C(=O)[C@@H](NC(=O)CCCCCCCCCn2cc(CCCOC(=O)NCc3ccc(C(=O)Nc4ccccc4N)cc3)nn2)C(C)(C)C)cc1
